MrgX1 antag – human MrgX1 receptor antagonism, primary screen; Q96LB2; MRGX1-HEK293 calcium flux, Fluo-4, BAM8-22 antagonism; stronger effect = lower value; B-score at 10 µM; 1.3% of 310,000 active; AID 588676;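 active = calcium-response B-score plate-corrected more than 3 library SD below zero, starting fluorescence within 5 deviations, no agonist response on first addition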;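 also: peak minus trough fluorescence over baseline after final BAM8-22 challenge near maximal dose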
MrgX1 PAM – allosterically activates human MrgX1 receptor signaling; Q96LB2; MrgX1-HEK293, Fluo-4 calcium flux, FDSS; stronger effect = higher value; B-score at 10 µM; 0.63% of 310,000 active; AID 588675;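 active = plate-corrected calcium response at least 3 library SD above typical, normal starting fluorescence, not activating the receptor alone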;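 also: compound read alongside a low EC10 to EC30 dose of BAM8-22 agonist; peak minus trough fluorescence over baseline measured at the second addition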
RGS4 block – inhibitors of human RGS4; P49798; HEK293 M3R/RGS4 inducible, Fluo-4 calcium flux; stronger effect = higher value; triggered by carbachol at its EC20; B-score at 10 µM; 0.45% of 310,000 active;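 active = B-score, a plate-corrected calcium signal, over three deviations above library mean, with baseline fluorescence within five deviations of library mean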;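 also: RGS4 expression induced by doxycycline in cells with stable M3 receptor; B-score is computed from the integrated fluorescence ratio over baseline after carbachol; higher B-score means a larger calcium signal and so more RGS4 inhibition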
Target sequence (P49798 whole entry, looked up): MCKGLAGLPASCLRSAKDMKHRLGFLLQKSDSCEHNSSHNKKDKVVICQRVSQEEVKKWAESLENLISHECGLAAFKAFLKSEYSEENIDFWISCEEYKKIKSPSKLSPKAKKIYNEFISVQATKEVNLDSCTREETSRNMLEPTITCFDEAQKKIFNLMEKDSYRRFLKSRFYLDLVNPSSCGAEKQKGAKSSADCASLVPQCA
MrgX1 ag – agonists of human MrgX1 receptor; B-score at 10 µM; AID 588627; 0.44% of 310,000 active; MrgX1-HEK293 cells, Fluo-4 calcium fluorescence, agonist mode; stronger effect = higher value;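 active = calcium response B-score plate-corrected fluorescence ratio at least 3 library SD, with starting fluorescence B-score inside 5 SD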
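Test system: HEK293 cells stably expressing human MrgX1 receptor; amount: 15,000 cells per well; doses: compound delivered in addition one of three; times: overnight plating before 1 h dye loading; detection: Fluo-4 NW calcium-flux fluorescence, kinetic read; read-out basis: B-scored fluorescence response ratio; controls: positive and negative controls per plate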
RGS4 act – potentiators or activators of RGS4 | HEK293 M3R/inducible RGS4, carbachol calcium flux Fluo4; stronger effect = lower value | B-score at 10 µM | 0.92% of 310,000 active | AID 463111;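 active = B-score of the integrated calcium signal more than 4 SD below the library mean, with starting fluorescence not abnormally high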;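 also: negative B-score means reduced calcium response which marks RGS4 activation or potentiation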
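Reagent: ECmax carbachol challenge; Test system: M3R-expressing HEK293 line, RGS4 induced by doxycycline; Schedule: overnight RGS4 induction, 30 min dye load 37 °C, 20 min compound RT; Detection: calcium dye Fluo4 fluorescence; Read-out: Agonist-evoked peak-minus-minimum fluorescence over baseline, integrated ratio, B score.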
MrgX1 antag conf – reconfirmed antagonist of human MrgX1 receptor signaling. shares compounds with MrgX1 antag. MrgX1-HEK293, BAM8-22 calcium flux, Fluo-4; stronger effect = lower value. remaining BAM8-22 calcium response % of control (stronger effect = lower value), % at 10 µM. 19% of 2,300 active. AID 602420;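 active = remaining agonist calcium response no higher than 100% minus 3 SD of agonist-only control wells, with starting fluorescence near control levels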;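 also: agonist BAM8-22 given at a near maximal EC90 to ECmax level; peak minus minimum fluorescence divided by baseline after agonist addition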
HEK293 Ca flux – MrgX1 antagonist counter-screen hit in parental HEK293 cells; shares compounds with MrgX1 antag; Fluo-4 calcium fluorescence, FDSS; fluorescence ratio F(max-min)/F0 at 10 µM; 2% of 4,000 active;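 active = duplicate-averaged calcium fluorescence ratio at least three times the standard deviation of buffer wells, a nonspecific response in parental cells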
HEK293 Ca counter – counter-screen for MrgX1 allosteric activators: effect in parental HEK293 cells. shares compounds with MrgX1 antag. parental HEK293 calcium flux, Fluo-4 fluorescence ratio; stronger effect = higher value. fluorescence ratio F(max-min)/F0 at 10 µM. 0.4% of 4,000 active. AID 624114;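 active = calcium fluorescence ratio, averaged over duplicates, at least 3 SD of the buffer-well ratio, meaning a nonspecific response in receptor-free cells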;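 also: untransfected parental HEK293 lacking MrgX1 used as counterscreen for MrgX1 allosteric activators; fluorescence change taken during the second addition on a kinetic imager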
HEK293 Ca cntr2 – counter-screen for MrgX1 activators: effect in parental HEK293 cells; fluorescence ratio F(max-min)/F0 at 10 µM; Fluo-4 calcium fluorescence (FDSS); stronger effect = higher value; AID 624115; 8.7% of 4,000 active; shares compounds with MrgX1 antag;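 active = calcium fluorescence ratio at least three times the spread of buffer wells, meaning a non-specific response in parental cells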
The depositor's hits bear a star; i = inactive; nt = not tested or not shown. Shown are actives, neighbours in structure and some others; about 3.5% of the full set was active somewhere.

SMILES	MrgX1 antag	MrgX1 PAM	RGS4 block	MrgX1 ag	RGS4 act	MrgX1 antag conf	HEK293 Ca flux	HEK293 Ca counter	HEK293 Ca cntr2
CCc1nc2ccccc2n1CCc1ccccc1	i	i	i	i	i	nt	nt	nt	nt
CCOC(=O)c1ccc(NC(=O)CN(c2ccc(C)cc2)S(=O)(=O)c2c(C)n[nH]c2C)cc1	-6.2*	i	i	i	i	i	i	i	51.9*
COc1ccccc1N1CCN(C(=O)C(F)F)CC1	-6.82*	i	i	i	i	i	i	i	i
CC(=O)Nc1ccc(S(=O)(=O)Nc2cc(C)c(-n3nc4ccccc4n3)cc2O)cc1	-5.16*	i	i	i	i	i	i	i	i
O=C(CCn1c(=O)oc2ccc(Cl)cc21)NCCCN1CCOCC1	i	i	i	i	i	nt	nt	nt	nt

Screening results deposited in PubChem by Johns Hopkins Ion Channel Center.
